# Tb MetRS inh – T. brucei MetRS inhibitors, primary screen, biochemical, luminescence; inhibition, % at 11.9 µM; AID 624268, 2012; purified T. brucei MetRS, ATP depletion, Kinase-Glo luminescence; hit rate 0.4% among 360,000;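 active means inhibition above a per-plate cutoff of the control wells' mean inhibition plus 3 SD, cut at about 5.5% in these data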;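 further: 0% = DMSO wells median and 100% = median of wells with control inhibitor compound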
#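 Dosing: 11.9 µM single point; system: parasite MetRS enzyme; technique: luminescence of leftover ATP; times: 15 min enzyme-compound preincubation, 2 h reaction, 10 min detection, 25 °C; replicates: each compound tested once; read-out basis: percent inhibition relative to median high and low control wells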
# IDE cell activ – human IDE activators in live cells, primary screen, fluorescence polarization, HEK cells, FAbeta-B substrate; activation, % at 5.96 µM; FAbeta-B cleavage; 0% vehicle, 100% cell-free pure enzyme wells; AID 493087, 2011; Insulin-degrading enzyme (Homo sapiens), P14735; hit rate 0.073% among 340,000;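 active means activation above the mean of all tested compounds plus 3 SD, set per screening campaign, cut at about 17% in these data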
# IDE cell inh – human IDE inhibitors in live cells, primary screen, fluorescence polarization, HEK cells, FAbetaB substrate | Insulin-degrading enzyme (Homo sapiens), P14735 | FAbetaB cleavage | inhibition, % at 5.59 µM | hit rate 0.41% among 320,000;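 active means percent inhibition above the average of all tested compounds plus 3 SD, set per screening campaign, cut at about 16% in these data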;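 further: IDE supplied by intact live HEK cells; FP after avidin binding of uncleaved biotin substrate so inhibition keeps polarization high; 0% = DMSO wells and 100% = 60 µM reference IDE inhibitor Ii1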
# Efflux pump mplx – inhibitors of Candida efflux pumps in yeast, primary screen, S. cerevisiae, Nile Red, multiplex. inhibition, % at 10 µM. AID 485275, 2010. S. cerevisiae Candida pump triplex. hit rate 0.44% among 330,000;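 active means plate passing quality check with inhibition over a set limit, or well fluorescence over plate mean plus 4 SD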;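 further: Nile Red retained in pooled yeast measured as flow cytometry median fluorescence; 0% = buffer negative control and 100% = Enniatin B positive control; higher means more Nile Red kept so more efflux inhibition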
# Yeast superoxide – reduction of superoxide in aged yeast, primary screen, HTS. S. cerevisiae aged cells, superoxide DHE fluorescence; active compounds read low. superoxide response (% of plate mean), % at 10 µM. hit rate 0.18% among 330,000. AID 2690, 2010;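 active means superoxide response under a set limit, about three screen SD below normal, cut at about 65% in these data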;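 further: yeast aged for seven days with compound at 30 °C before DHE staining; 100% = average MFI of all compound-treated wells on the plate with controls excluded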
# HDAC3 inh – HDAC3 deacetylase inhibitors, primary screen, biochemical, fluorescence, cell-free homogeneous; Histone deacetylase 3 (Homo sapiens), O15379; recombinant HDAC3, fluorogenic peptide/trypsin coupled; inhibition, % at 8.3 µM; hit rate 0.15% among 320,000; AID 2718, 2010; in the data active means inhibition above about 26%, passing the limit was not always enough; inconclusive means no clear call, values can overlap the other calls
# Tb MetRS conf – T. brucei MetRS inhibitors, confirmation, biochemical, luminescence; hit rate 93% among 1,400; inhibition, % at 11.9 µM; T. brucei MetRS enzyme, luminescence (ATP depletion); shares compounds with Tb MetRS inh; in the data active means inhibition above about 7%
# Jurkat tox – Jurkat T cell cytotoxicity, cytotoxicity control for T. brucei MetRS inhibitor project, luminescence, high throughput | shares compounds with Tb MetRS inh | inhibition, % at 8.3 µM | hit rate 12% among 1,400 | Jurkat cells viability, ATP luminescence | AID 624413, 2012; in the data active means inhibition above about 15%;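 further: 0% = vehicle and 100% = reference inhibitor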
# TbMetRS FP orth – T. brucei MetRS inhibitors, orthogonal assay for T. brucei MetRS inhibitor project, biochemical, fluorescence polarization. AID 651607, 2012. shares compounds with Tb MetRS inh. purified T. brucei MetRS. inhibition, % at 11.9 µM. hit rate 44% among 1,400; in the data active means inhibition above about 17%;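 further: 0% = vehicle wells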
# * hit, by the source's call; ? = inconclusive; . = no result shown. Compounds with a hit are over-represented: about 1.4% of the library has one in this group of screens.
SMILES,Tb MetRS inh,IDE cell activ,IDE cell inh,Efflux pump mplx,Yeast superoxide,HDAC3 inh,Tb MetRS conf,Jurkat tox,TbMetRS FP orth
COc1ccccc1N1CCN(C(=O)C(=O)c2c(C)[nH]c3ccccc23)CC1,6.6*,2,-2,0,112,7,19*,1,4
N#CC(C#N)=NNc1ccc2cn[nH]c2c1,9.9*,.,.,.,.,.,24*,30*,54*
O=C(CCCC1=NS(=O)(=O)c2ccccc2N1)OCc1ccc(Cl)cc1,20*,5,7,0,107,12,44*,2,14
CCc1nc2c(OCc3c(C)noc3C)cccn2c1N(C=O)Cc1ccc(OC)cc1,0,.,.,.,.,.,.,.,.
O=C(C[C@H]1C(=O)N(Cc2ccccc2)C[C@@H]1Cc1ccccc1)Nc1ccc(Br)cc1,10*,.,.,.,.,.,30*,7,8
Brc1ccc2[nH]c3c(c2c1)CCC3,0,1,-4,0,108,1,.,.,.
COc1cccc(CNc2ccc([N+](=O)[O-])cc2Cl)c1O,17*,6,2,0,94,3,18*,7,13
FC(F)(F)c1cccc(CNC(=S)Nc2ccccc2)c1,15*,1,2,0,100,6,29*,1,9
C/C(=N\Nc1cc(Cl)nc(C)n1)c1ccc(C)cc1,0,-1,0,0,108,7,.,.,.
O=C(CNC(=O)c1cccc(Br)c1)N/N=C/c1ccc[nH]1,20*,4,-5,0,77,-1,53*,15,24*
COc1ccc(NC(=O)N(C)C[C@H]2Oc3c(NC(=O)Nc4ccccc4)cccc3C(=O)N([C@H](C)CO)C[C@@H]2C)cc1,0,-4,2,0,97,-3,.,.,.
O=C(N/C(=C\c1ccccc1)C(=O)N1CCOCC1)c1ccccc1Cl,0,2,7,0,121,.,.,.,.
O=C(C(=O)N1CCN(c2cccc(Cl)c2)CC1)c1c[nH]c2ccccc12,9.4*,0,-1,0,111,-2,12*,0,7
COc1cccc(NC(=O)CSc2nc3ncc(Br)cc3[nH]2)c1,70*,0,9,0,86,-1,85*,6,60*
NS(=O)(=O)c1cccc(NC(=O)CSc2nc3ccc(Cl)cc3[nH]2)c1,8.1*,5,3,0,103,-4,16*,-3,15
COC(=O)[C@@]12C[C@@H](CC(=O)NCc3cccc4ccccc34)C(=O)N(Cc3ccccc3)C1=CCC(C)(C)C2,0,.,.,.,.,.,.,.,.
Cc1cccc(CCN=C(N)NS(=O)(=O)c2ccccc2)c1,6.2*,7,0,0,103,3,14*,6,5
COc1cc2nc(SCc3ccc(C(F)(F)F)cc3)n(Cc3cccs3)c(=N)c2cc1OC,0,2,6,0,103,2,.,.,.
NC(=O)c1cnc(Cc2c[nH]c3ccccc23)c(I)c1,2,.,.,.,.,.,.,.,.
COc1ccc(OCCCC(=O)NCCc2nc3ccccc3[nH]2)cc1,48*,4,10,0,98,-4,70*,-3,32*
N#Cc1ccc2c(=O)n(-c3ccccc3)sc2c1,0,.,.,.,.,.,.,.,.
COc1ccc(NC(C)=O)cc1NC(=O)C1CCCN1C(=O)c1cccs1 (stereo unspecified),0,-4,.,.,.,.,.,.,.
C#Cc1ccc([C@@H]2C=C(C(=O)NCc3nc4ccccc4[nH]3)O[C@H](OCC)[C@H]2CCCO)cc1,28*,-2,5,0,108,-4,51*,6,33*

# High-throughput results from PubChem.
